# What was measured:
# [1] = test system: Mycobacterium tuberculosis; test: […]; type: functional, TN587
# How it was run: (§1)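 Strains were grown at 37 °C in 7H9 Middlebrook broth with 10% OADC, 0.05% Tween and 0.2% glycerol. Compounds were dissolved in DMSO and serially diluted 2-fold, then bacteria were added. Plates were incubated 6 days at 37 °C, then 24 h more with Alamar Blue. MIC was the lowest concentration (μg/mL) that prevented the colour change. Run in triplicate.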
# [2] = test system: Mycobacterium tuberculosis; test: […]; type: functional, NHN382; how it was run: as §1
SMILES,MIC [1] [µg/mL],MIC [2] [µg/mL]
CCCCOC(=O)Nc1cc2nc(C3CCCCC3)[nH]c2cc1N(CC)CC,1.25,1.25
CCc1ccc(C(=O)Nc2cc3nc(C4CCCCC4)[nH]c3cc2N(C)C)cc1,0.16,0.16
CCCCOC(=O)Nc1cc2nc(C3CCCCC3)[nH]c2cc1N(C)C,0.13,0.06
NNC(=O)c1ccncc1 [ISONIAZID],0.25,0.25

# Source: ChEMBL document CHEMBL3124890, “SAR studies on trisubstituted benzimidazoles as inhibitors of Mtb FtsZ for the development of novel antitubercular agents” (J Med Chem, 2013)
